Source: ChEMBL document CHEMBL1909636, “Evaluation of the antiproliferative activity of diterpene isonitriles from the sponge Pseudoaxinella flava in apoptosis-sensitive and apoptosis-resistant cancer cell lines” (2011)
Active and inactive are the calls of the source. The rule behind the calls is not given here.

Assays:
PC-3 [1] = assay: Cytotoxicity against human PC3 cells assessed as cell death at IC50 by quantitative video microscopy analysis; type: functional, cell-based
Procedure, shortened: (§1)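 PC3 cells were treated for 72 h at a single concentration taken from the 72 h MTT growth assay and followed by computer-assisted phase-contrast videomicroscopy. Dead cells were scored as rounded and refringent, and cytostatic action was distinguished as inhibited proliferation without cell death. Morphology was examined at ×100 and, for high-magnification views, ×500.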

PC-3 [2] = assay: Growth inhibition of human PC3 cells after 72 hrs by MTT colorimetric assay; type: functional; conditions: PC-3, 72 h
Procedure, shortened: (§2)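 Cells were exposed to the compound over a range of concentrations for three days (72 h) and growth was read by MTT colorimetric assay. IC50 is the concentration that reduces global growth of the cell population by 50%.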

PC-3 [3] = assay: Induction of apoptosis in human PC3 cells assessed as vacuolization after 72 hrs at IC50 by quantitative video microscopy analysis; type: functional, cell-based
A549 = assay: Growth inhibition of human A549 cells after 72 hrs by MTT colorimetric assay; type: functional; conditions: A549, 72 h; procedure, shortened: as §2
SK-MEL-28 = assay: Growth inhibition of human SK-MEL-28 cells after 72 hrs by MTT colorimetric assay; type: functional; conditions: SK-MEL-28, 72 h; procedure, shortened: as §2
LoVo = assay: Growth inhibition of human LoVo cells after 72 hrs by MTT colorimetric assay; type: functional; procedure, shortened: as §2
[4] = Growth inhibition of human U373 cells after 72 hrs by MTT colorimetric assay; type: functional, U-373MG ATCC; conditions: U373 MG; procedure, shortened: as §2
PC-3 [5] = assay: Cytostatic activity in human PC3 cells at IC50 by quantitative video microscopy analysis; type: functional, cell-based; procedure, shortened: as §1
[6] = Growth inhibition of human Hs683 cells after 72 hrs by MTT colorimetric assay; type: functional; conditions: Hs 683, 72 h; procedure, shortened: as §2

Structure (SMILES) | Activity (PC-3 [1]) | GI50 (PC-3 [2]) [µM] | Activity (PC-3 [3]) | GI50 (A549) [µM] | GI50 (SK-MEL-28) [µM] | GI50 (LoVo) [µM] | GI50 [4] [µM] | Activity (PC-3 [5]) | GI50 [6] [µM]
[C-]#[N+][C@@]1(C)CC[C@H]2[C@H]3[C@@H](C(=C)CC[C@H]31)[C@H](C=C(C)C)C[C@@H]2C | Active | 7 | Active | – | – | – | – | – | –
[C-]#[N+]C(C)(C)C[C@@H]1C[C@H](C)[C@H]2CC[C@H](C)[C@@]3([N+]#[C-])CCC(=C)[C@@H]1[C@H]23 [DIISOCYANOAMPHILECTENE] | – | 1 | – | 42 | 6 | 3 | 25 | Active | 50
[C-]#[N+]C(C)(C)C[C@@H]1C[C@H](C)[C@H]2CC[C@](C)([N+]#[C-])[C@@H]3CCC(=C)[C@@H]1[C@H]23 | – | 3 | – | 16 | 32 | 3 | 10 | Active | 4
[C-]#[N+][C@@]1(C)CC[C@H]2[C@H]3[C@@H](C(=C)CC[C@H]31)[C@H](CC(=C)C)C[C@@H]2C | Active | 7 | – | – | – | – | – | – | –
